Data taken from ChEMBL document CHEMBL1144440, “A-ring-substituted estrogen-3-O-sulfamates: potent multitargeted anticancer agents” (J Med Chem, 2005).

Columns and labels:
MCF7 = assay: Inhibition of the growth of human breast cancer MCF-7 cells done for 96 hr at 37 degree C with compound; details: MCF7, 96 h
[1] = Concentration required to inhibit the growth of HOP-6 human lung cancer cells by 50%; assay type: functional; details: Cancer cell lines
How it was run: (§1)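 NCI 55 human cancer cell line panel screen; GI50 is the concentration giving 50% growth inhibition; compounds tested over 10^-4 to 10^-8 M.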

SF-539 = assay: Concentration required to inhibit the growth of SF-539 human CNS cancer cells by 50%; assay type: functional
How it was run: as §1

SN12C = assay: Concentration required to inhibit the growth of SN12C human renal cancer cells by 50%; assay type: functional
How it was run: as §1

HCT-116 = assay: Concentration required to inhibit the growth of HCT116 human colon cancer cells by 50%; assay type: functional
How it was run: as §1

DU-145 = assay: Concentration required to inhibit the growth of DU-145 human prostate cancer cells by 50%; assay type: functional
How it was run: as §1

OVCAR-3 = assay: Concentration required to inhibit the growth of OVCAR-3 human ovarian cancer cells by 50%; assay type: functional
How it was run: as §1

MDA-MB-435 = assay: Concentration required to inhibit the growth of MDA-MB-435 human breast cancer cells by 50%; assay type: functional
How it was run: as §1

UACC-62 = assay: Concentration required to inhibit the growth of UACC-62 human melanoma cells by 50%; assay type: functional
How it was run: as §1

[2] = Mean graph midpoint (MGM) against a panel of human tumor cell lines; assay type: functional
How it was run: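 NCI 55 cell line panel; mean graph midpoint is the mean concentration giving 50% growth inhibition across all cell lines successfully evaluated; tested range 10^-4 to 10^-8 M, so 0.01 µM is the […] possible value.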

Steryl-sulfatase = biological target: T1, Steryl-sulfatase (Homo sapiens, UniProt P08842); assay: Inhibitory concentration against steroid sulfatase in placental microsomes; design: species or system Placenta
T1 sequence (P08842 whole entry): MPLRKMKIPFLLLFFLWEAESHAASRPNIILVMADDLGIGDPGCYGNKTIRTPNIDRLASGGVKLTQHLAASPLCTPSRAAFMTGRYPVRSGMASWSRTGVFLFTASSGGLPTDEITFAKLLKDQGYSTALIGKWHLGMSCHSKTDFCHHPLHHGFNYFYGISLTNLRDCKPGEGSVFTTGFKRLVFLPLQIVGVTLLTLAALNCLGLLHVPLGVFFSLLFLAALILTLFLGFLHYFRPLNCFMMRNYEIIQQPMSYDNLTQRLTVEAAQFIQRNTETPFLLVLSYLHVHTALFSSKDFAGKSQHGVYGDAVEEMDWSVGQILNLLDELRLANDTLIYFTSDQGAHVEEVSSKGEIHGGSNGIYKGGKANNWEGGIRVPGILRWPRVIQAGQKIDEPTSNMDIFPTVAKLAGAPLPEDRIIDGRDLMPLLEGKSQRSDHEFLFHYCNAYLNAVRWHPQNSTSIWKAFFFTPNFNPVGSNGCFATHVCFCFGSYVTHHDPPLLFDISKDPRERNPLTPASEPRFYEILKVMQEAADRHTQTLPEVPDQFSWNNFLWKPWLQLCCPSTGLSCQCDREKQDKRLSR

Mus musculus = assay: Reduction of tumor growth in female mice transplanted with xenografts derived from MDA-MB-435 (ER-) human breast cancer cells after 28 days of treatment at 20 mg/kg oral dose; assay type: functional, organism-based; design: dose 20 mg/kg, route oral; details: MDA-MB-435, 672 h
How it was run: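 Oral daily dosing for 28 days. Drug was dissolved in minimal THF, then diluted with propylene glycol. Vehicle controls received THF/propylene glycol. Groups were 12 female mice bearing MDA-MB-435 xenografts, with dosing started at 100-200 mm³. Tumour length and width were measured weekly, volume = l × w²/2, and monitoring continued 28 days after dosing. Growth was compared with controls by Student's t test.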

SMILES | GI50 (MCF7) | GI50 (HCT-116) | GI50 (DU-145) | GI50 (OVCAR-3) | GI50 (MDA-MB-435) | GI50 [1] | GI50 (SF-539) | GI50 (SN12C) | MGM [2] | other results
C[S+]([O-])c1cc2c(cc1O)CC[C@@H]1[C@@H]2CC[C@]2(C)C(=O)CC[C@@H]12 (some centres undefined) | > 10 µM | – | – | – | – | – | – | – | – | –
C[C@]12CC[C@@H]3c4cc(Br)c(O)cc4CC[C@H]3[C@@H]1CCC2=O | 33 µM | – | – | – | – | – | – | – | – | –
CCc1cc2c(cc1O)CC[C@@H]1[C@@H]2CC[C@]2(C)C(=O)CC[C@@H]12 | 57.6 µM | – | – | – | – | – | – | – | – | –
C[C@]12CC[C@@H]3c4cc(I)c(O)cc4CC[C@H]3[C@@H]1CCC2=O | 38 µM | – | – | – | – | – | – | – | – | –
CCc1cc2c(cc1OS(N)(=O)=O)CC[C@@H]1[C@@H]2CC[C@]2(C)C(=O)CC[C@@H]12 | 0.34 µM | < 0.01 µM | < 0.01 µM | < 0.01 µM | < 0.01 µM | < 0.01 µM | < 0.01 µM | < 0.01 µM | 0.014 µM | IC50 (Steryl-sulfatase): 1.8 µM; GI50 (UACC-62): < 0.01 µM
COc1cc2c(cc1OS(N)(=O)=O)CC[C@@H]1[C@@H]2CC[C@]2(C)[C@@H](O)CC[C@@H]12 | – | – | – | – | – | – | – | – | – | IC50 (Steryl-sulfatase): 0.034 µM; IC50 (Mus musculus): 33 µM
COc1cc2c(cc1OS(=O)(=O)N(C)C)CC[C@@H]1[C@@H]2CC[C@]2(C)C(=O)CC[C@@H]12 | > 10 µM | – | – | – | – | – | – | – | – | –
CSc1cc2c(cc1OS(N)(=O)=O)CC[C@@H]1[C@@H]2CC[C@]2(C)C(=O)CC[C@@H]12 | 0.4 µM | 0.088 µM | 22 µM | 0.012 µM | < 0.01 µM | 35 µM | 0.045 µM | 0.76 µM | 0.229 µM | IC50 (Steryl-sulfatase): 0.12 µM; GI50 (UACC-62): 0.052 µM
CSc1cc2c(cc1O)CC[C@@H]1[C@@H]2CC[C@]2(C)C(=O)CC[C@@H]12 | 33.4 µM | 20 µM | 85 µM | 22 µM | 12 µM | 27 µM | 14 µM | 19 µM | 20.4 µM | GI50 (UACC-62): 12 µM
CCOc1cc2c(cc1O)CC[C@@H]1[C@@H]2CC[C@]2(C)C(=O)CC[C@@H]12 | 9.04 µM | – | – | – | – | – | – | – | – | –
COc1cc2c(cc1OS(=O)(=O)NC(C)=O)CC[C@@H]1[C@@H]2CC[C@]2(C)C(=O)CC[C@@H]12 | 168 µM | – | – | – | – | – | – | – | – | –
CCSc1cc2c(cc1O)CC[C@@H]1[C@@H]2CC[C@]2(C)C(=O)CC[C@@H]12 | 31.9 µM | – | – | – | – | – | – | – | – | –
COc1cc2c(cc1OS(N)(=O)=O)CC[C@@H]1[C@@H]2CC[C@]2(C)C(=O)CC[C@@H]12 | 0.3 µM | 0.065 µM | 0.32 µM | < 0.01 µM | < 0.01 µM | 0.16 µM | 0.12 µM | 0.6 µM | 0.095 µM | IC50 (Steryl-sulfatase): 0.042 µM; GI50 (UACC-62): 0.017 µM
C[C@]12CC[C@@H]3c4cc(S(C)(=O)=O)c(O)cc4CC[C@H]3[C@@H]1CCC2=O | 66 µM | – | – | – | – | – | – | – | – | –
COc1cc2c(cc1O)CC[C@@H]1[C@@H]2CC[C@]2(C)C(=O)CC[C@@H]12 | 21.3 µM | – | – | – | – | – | – | – | – | –
COc1cc2c(cc1O)CC[C@@H]1[C@@H]2CC[C@]2(C)[C@@H](O)CC[C@@H]12 [2-METHOXYESTRADIOL] | – | 0.47 µM | 1.8 µM | 0.21 µM | 0.08 µM | 0.7 µM | 0.32 µM | 0.95 µM | 1.3 µM | GI50 (UACC-62): 0.36 µM
C[C@]12CC[C@@H]3c4ccc(OS(N)(=O)=O)cc4CC[C@H]3[C@@H]1CCC2=O [EMATE] | – | – | – | – | – | – | – | – | – | IC50 (Steryl-sulfatase): 0.022 µM

The next lines start with results.

GI50 (MCF7) | GI50 (HCT-116) | GI50 (DU-145) | GI50 (OVCAR-3) | GI50 (MDA-MB-435) | SMILES | GI50 [1] | GI50 (SF-539) | GI50 (SN12C) | MGM [2] | other results
0.61 µM | – | – | – | – | CCOc1cc2c(cc1OS(N)(=O)=O)CC[C@@H]1[C@@H]2CC[C@]2(C)[C@@H](O)CC[C@@H]12 | – | – | – | – | –
0.26 µM | – | – | – | – | Cc1cc2c(cc1OS(N)(=O)=O)CC[C@@H]1[C@@H]2CC[C@]2(C)C(=O)CC[C@@H]12 | – | – | – | – | –
23.2 µM | 8.5 µM | 24 µM | 14 µM | 2 µM | CCSc1cc2c(cc1O)CC[C@@H]1[C@@H]2CC[C@]2(C)[C@@H](O)CC[C@@H]12 | 16 µM | 16 µM | 18 µM | 10 µM | GI50 (UACC-62): 11 µM
3.96 µM | – | – | – | – | CSc1cc2c(cc1O)CC[C@@H]1[C@@H]2CC[C@]2(C)[C@@H](O)CC[C@@H]12 | – | – | – | – | –
10.5 µM | 3.5 µM | 11 µM | 2.9 µM | 1.7 µM | CCc1cc2c(cc1O)CC[C@@H]1[C@@H]2CC[C@]2(C)[C@@H](O)CC[C@@H]12 | 6.1 µM | 3.3 µM | 7.3 µM | 6.5 µM | –
6.95 µM | – | – | – | – | C[C@]12CC[C@@H]3c4cc(Br)c(OS(N)(=O)=O)cc4CC[C@H]3[C@@H]1CCC2=O | – | – | – | – | –
1.59 µM | – | – | – | – | C[C@]12CC[C@@H]3c4cc(I)c(OS(N)(=O)=O)cc4CC[C@H]3[C@@H]1CCC2=O | – | – | – | – | –
0.07 µM | < 0.01 µM | < 0.01 µM | < 0.01 µM | < 0.01 µM | CCc1cc2c(cc1OS(N)(=O)=O)CC[C@@H]1[C@@H]2CC[C@]2(C)[C@@H](O)CC[C@@H]12 | < 0.01 µM | < 0.01 µM | 0.04 µM | 0.016 µM | IC50 (Steryl-sulfatase): 1 µM; GI50 (UACC-62): < 0.01 µM
4.84 µM | – | – | – | – | CCOc1cc2c(cc1OS(N)(=O)=O)CC[C@@H]1[C@@H]2CC[C@]2(C)C(=O)CC[C@@H]12 | – | – | – | – | IC50 (Steryl-sulfatase): 0.89 µM
0.43 µM | – | – | – | – | CSc1cc2c(cc1OS(N)(=O)=O)CC[C@@H]1[C@@H]2CC[C@]2(C)[C@@H](O)CC[C@@H]12 | – | – | – | – | –
35.2 µM | 3.2 µM | 13 µM | 2.3 µM | 2.2 µM | CCSc1cc2c(cc1OS(N)(=O)=O)CC[C@@H]1[C@@H]2CC[C@]2(C)C(=O)CC[C@@H]12 | 6.9 µM | 1.4 µM | 11 µM | 5.62 µM | GI50 (UACC-62): 5.9 µM
23.4 µM | – | – | – | – | CCSc1cc2c(cc1OS(N)(=O)=O)CC[C@@H]1[C@@H]2CC[C@]2(C)[C@@H](O)CC[C@@H]12 | – | – | – | – | –
